Measured values from ChEMBL document CHEMBL1158789, “Sesquiterpenes from the red alga Laurencia tristicha” (J Nat Prod, 2005).
Converted amounts (≈) assume the structure as drawn.

Key:
Assay type in all cases: functional, cell-based
HeLa = test: Cytotoxicity against human HeLa cells by MTT assay
Method in brief: (§1)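 Human tumour lines (A549 lung adenocarcinoma, BGC-823 stomach cancer, Bel 7402 hepatoma, HCT-8 colon cancer, HeLa) were exposed to the compounds and viability was read by MTT. Potency was expressed as IC50 in μg/mL.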

BGC-823 = test: Cytotoxicity against human BGC823 cells by MTT assay; method in brief: as §1
A549 = test: Cytotoxicity against human A549 cells by MTT assay; method in brief: as §1
Bel-7402 = test: Cytotoxicity against human Bel7402 cells by MTT assay; method in brief: as §1
HCT-8 = test: Cytotoxicity against human HCT8 cells by MTT assay; method in brief: as §1

Row | Compound | IC50 (HeLa) | IC50 (BGC-823) | IC50 (A549) | IC50 (Bel-7402) | IC50 (HCT-8)
1 | Cc1ccc([C@]2(C)CC[C@@H](C(C)(C)O)O2)cc1 | > 10 µg/mL | > 10 µg/mL | > 10 µg/mL | > 10 µg/mL | > 10 µg/mL
2 | C=C1[C@](C)(O)CC[C@@]1(C)c1ccc(C)cc1 | > 10 µg/mL | > 10 µg/mL | > 10 µg/mL | > 10 µg/mL | > 10 µg/mL
3 | C=C1[C@](C)(O)CC[C@@]1(C)c1ccc(C)cc1O | > 10 µg/mL | > 10 µg/mL | > 10 µg/mL | > 10 µg/mL | > 10 µg/mL
4 | Cc1cc2c(cc1O)C[C@]1(CC[C@@H]3C[C@@]31C)O2 | > 10 µg/mL | > 10 µg/mL | > 10 µg/mL | > 10 µg/mL | > 10 µg/mL
5 | Cc1ccc(C(C)(O)C/C=C/C(C)(C)O)cc1 (stereo not given) | > 10 µg/mL | > 10 µg/mL | > 10 µg/mL | > 10 µg/mL | > 10 µg/mL
6 | C=C1[C@]2(C)CC[C@@]1(C)c1cc(Br)c(C)cc1O2 | > 10 µg/mL | > 10 µg/mL | > 10 µg/mL | > 10 µg/mL | > 10 µg/mL
7 | Cc1ccc([C@]2(C)CC[C@H](C(C)(C)O)O2)cc1 | > 10 µg/mL | > 10 µg/mL | > 10 µg/mL | > 10 µg/mL | > 10 µg/mL
8 | Cc1ccc([C@]2(C)CC[C@@H]3C[C@@]32C)cc1O | > 10 µg/mL | > 10 µg/mL | > 10 µg/mL | > 10 µg/mL | > 10 µg/mL
9 | C=C1[C@](C)(O)CC[C@@]1(C)c1ccc(C)c(O)c1 | > 10 µg/mL | > 10 µg/mL | > 10 µg/mL | > 10 µg/mL | > 10 µg/mL
10 | Cc1cc2c(cc1Br)[C@]1(C)CC[C@H](C)[C@]1(CO)O2 [APLYSINOL] | > 10 µg/mL | > 10 µg/mL | > 10 µg/mL | > 10 µg/mL | > 10 µg/mL
11 | Cc1cc2c(cc1Br)[C@]1(C)CC[C@H](C)[C@]1(C)O2 [APLYSIN] | > 10 µg/mL | > 10 µg/mL | > 10 µg/mL | > 10 µg/mL | > 10 µg/mL
12 | CC(C)=CCCC(C)(O)c1ccc(C)cc1 (stereo not given) [GOSSONOROL] | > 10 µg/mL | > 10 µg/mL | > 10 µg/mL | > 10 µg/mL | > 10 µg/mL
13 | CC1(C)[C@]23C[C@H](Br)[C@@](C)(Cl)C[C@@H]2O[C@]1(Br)[C@H](O)[C@H]1O[C@]13C [JOHNSTONOL] | > 10 µg/mL | > 10 µg/mL | > 10 µg/mL | > 10 µg/mL | > 10 µg/mL
14 | Cc1cc(O)c([C@]2(C)CC[C@@H]3C[C@@]32C)cc1-c1cc([C@]2(C)CC[C@@H]3C[C@@]32C)c(O)cc1C [LAUREBIPHENYL] | 1.61 µg/mL (≈ 3.74 µM) | 1.22 µg/mL (≈ 2.83 µM) | 1.68 µg/mL (≈ 3.9 µM) | 1.91 µg/mL (≈ 4.44 µM) | 1.77 µg/mL (≈ 4.11 µM)
